NR2E3 ag-1 = NR2E3 agonists in two-hybrid cells, primary screen, cell-based, luminescence, CHO-S, Gal4-NCOR/VP16-NR2E3; 360,000 compounds, 0.35% hits; inhibition of corepressor binding, % at 3.98 µM; AID 602229, 2012; luciferase;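 active means inhibition above the mean of all tested compounds plus 3 SD, cut at about 70% in these data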;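 further: 0% = DMSO with NR2E3 transfected cells and 100% = cells lacking NR2E3 construct; higher means lower luciferase signal from less NR2E3 corepressor binding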
PG9 binder = binders of HIV-1 gp120 antibody PG9, primary screen, biochemical, TR-FRET; TR-FRET gp120-PG9 antibody binding; inhibition, % at 6.7 µM; 360,000 compounds, 0.43% hits; AID 624416, 2012; in the data active means inhibition above about 8.5%
VLA-4 inh = inhibition in human VLA-4 binding assay, primary screen, VLA-4 allosteric modulator project, MLPCN library, flow cytometry, VLA-4 expressing cells; Integrin alpha-4 (Homo sapiens), P13612; ligand binding flow cytometry; inhibition, % (about 7 µM as worked out from the volumes in the protocol); 330,000 compounds, 0.2% hits; AID 2557, 2010; in the data active means inhibition above about 50%
Target sequence (P13612 whole entry, looked up): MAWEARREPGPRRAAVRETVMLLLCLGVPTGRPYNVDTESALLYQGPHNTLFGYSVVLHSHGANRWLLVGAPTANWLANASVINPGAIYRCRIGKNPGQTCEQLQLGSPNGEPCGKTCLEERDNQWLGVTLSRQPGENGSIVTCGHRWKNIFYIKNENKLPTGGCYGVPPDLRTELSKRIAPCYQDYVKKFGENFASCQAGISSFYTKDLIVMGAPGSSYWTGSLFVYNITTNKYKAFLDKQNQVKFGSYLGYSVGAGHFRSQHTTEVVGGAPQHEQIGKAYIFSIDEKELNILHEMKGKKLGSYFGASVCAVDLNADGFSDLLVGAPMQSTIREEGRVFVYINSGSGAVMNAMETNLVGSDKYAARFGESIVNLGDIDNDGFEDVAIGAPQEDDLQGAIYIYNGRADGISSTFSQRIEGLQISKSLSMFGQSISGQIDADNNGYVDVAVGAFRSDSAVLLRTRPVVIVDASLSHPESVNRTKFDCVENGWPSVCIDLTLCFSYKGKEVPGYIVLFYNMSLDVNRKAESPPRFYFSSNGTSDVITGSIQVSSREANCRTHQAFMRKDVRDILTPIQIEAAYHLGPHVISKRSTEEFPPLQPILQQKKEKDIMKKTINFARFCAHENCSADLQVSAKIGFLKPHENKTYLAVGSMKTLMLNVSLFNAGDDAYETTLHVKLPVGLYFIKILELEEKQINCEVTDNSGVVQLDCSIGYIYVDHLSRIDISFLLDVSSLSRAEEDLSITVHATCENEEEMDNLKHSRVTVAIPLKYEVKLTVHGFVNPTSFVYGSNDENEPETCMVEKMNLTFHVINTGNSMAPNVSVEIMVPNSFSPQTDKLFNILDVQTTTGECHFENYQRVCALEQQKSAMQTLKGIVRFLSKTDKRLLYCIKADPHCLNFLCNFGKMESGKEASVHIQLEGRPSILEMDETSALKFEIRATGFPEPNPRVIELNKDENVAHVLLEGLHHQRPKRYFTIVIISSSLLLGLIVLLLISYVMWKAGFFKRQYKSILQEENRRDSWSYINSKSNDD
NR2E3 ag-2 = inhibitors of NR2E3-RetCOR corepressor binding, primary screen, NR2E3 agonist project, biochemical, TR-FRET, GST-NR2E3, biotin-RetCOR; Photoreceptor-specific nuclear receptor (Homo sapiens), Q9Y5X4; 320,000 compounds, 0.12% hits; inhibition of corepressor binding, % at 4.78 µM; 1536-well;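 active means percent inhibition above the cutoff of mean plus 3 SD of all tested compounds, set per screening campaign, cut at about 20% in these data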;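 further: 0% = DMSO wells and 100% = biotin wells as full block of FRET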
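Material: NR2E3–RetCOR corepressor complex / Amount: 1.35 nM GST-NR2E3 / Medium: Tris pH 7.5 / Compound: single nominal compound dose of 4.8 µM / Incubation: 5 h at 4 °C / Technique: TR-FRET, Eu(K)-anti-GST donor, streptavidin-D2 acceptor, ex 340, em 617/671 nm / Read-out basis: percent loss of FRET ratio relative to control wells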
Rev-erbA mod = modulators of Rev-erb alpha DNA binding, primary screen, biochemical, FITC-DNA, fluorescence polarization, uHTS. Nuclear receptor subfamily 1 group D member 1 (Homo sapiens), P20393. Rev-erbα–FITC-DNA binding, 90 min. activity, % at 10 µM. 370,000 compounds, 0.79% hits. AID 1259318, 2017;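 active means activity above about 14%, limit read from the data; passing the limit was not always enough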;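 further: 0% = DMSO wells with 35 nM protein and 100% = DMSO wells with 750 nM protein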
NR2E3 ag confirm = NR2E3 agonist confirmation in cells, cell-based, luminescence, CHO-S two-hybrid; AID 624378, 2012; inhibition, % at 3.98 µM; 2,300 compounds, 51% hits; CHO-S mammalian two-hybrid NR2E3-NCOR, luciferase luminescence; shares compounds with NR2E3 ag-1;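 active means average inhibition above a cutoff equal to the mean inhibition of all tested compounds plus one SD, cut at about 70% in these data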;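 further: 0% = DMSO in NR2E3 cells and 100% = DMSO in cells lacking NR2E3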
GAL4-VP16 luc = GAL4-VP16 reporter modulators, confirmation, counter-screen for NR2E3 agonist project, cell-based, luminescence, CHO-S, high throughput | shares compounds with NR2E3 ag-1 | CHO-S GAL4-VP16 luciferase reporter | inhibition, % at 3.98 µM | 2,300 compounds, 29% hits;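 active means mean inhibition above a cutoff equal to the average over all tested compounds plus one standard deviation, cut at about 70% in these data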;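 further: luciferase from a UAS reporter driven by GAL4-VP16 transactivation; 0% = DMSO with VP16-transfected cells and 100% = DMSO with cells lacking VP16; higher means less reporter light so more repression of VP16 activity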
* = called active by the depositor; x = not tested or not shown. Rows were chosen to be rich in hits. Some 1.6% of all compounds tested hit in one or more screens of this group.

SMILES	NR2E3 ag-1	PG9 binder	VLA-4 inh	NR2E3 ag-2	Rev-erbA mod	NR2E3 ag confirm	GAL4-VP16 luc
CCN(Cc1ccccc1)C(=O)C1C2C=CC3(CN(Cc4ccccc4)C(=O)C13)O2 (centres undefined)	x	x	x	x	-1	x	x
O=C1CCC[C@H]2C[C@H](NCc3cccc(I)c3)CC[C@]23CCCN13	x	x	x	x	-7	x	x
Cc1ccc(S(=O)(=O)Nc2ccccc2-c2ccccc2NS(=O)(=O)c2ccc(C)cc2)cc1	45	0	5	1	-5	x	x
COC(=O)C1CN(Cc2cn(Cc3ccc(Cl)cc3)nn2)CCS(=O)(=O)N1Cc1ccccc1 (centres undefined)	x	x	x	x	2	x	x
CCCS(=O)(=O)c1ccc(COC(=O)c2ccc(NC(C)=O)cc2)cc1	8	1	10	1	-9	x	x
Cc1ccc(C)c(NC(=O)CN(C)C(=O)c2cccc(S(=O)(=O)N3CCN(Cc4ccccc4)CC3)c2)c1	59	0	-2	0	0	51	48
COc1ccc(NS(=O)(=O)c2ccc3c(c2)OCCO3)cc1OC	100*	3	3	2	-2	84*	73*
Cn1ccnc1C(=O)O[C@@H]1CCC[C@@]2(C(=O)N(Cc3ccccc3)c3ccccc32)[C@H]1NC(=O)CCc1ccccc1	x	x	x	x	-3	x	x
C/C(=N/NS(=O)(=O)c1ccc(CC(C)C)cc1)c1ccncc1	104*	0	18	-2	-2	21	45
O=C(NCCc1ccc(Cl)cc1)c1ccc2nc[nH]c2c1	-27	-1	-1	-1	-1	x	x
Cc1nc2ccc(NS(=O)(=O)c3c(F)cc(F)cc3Br)cc2s1	75*	-1	1	2	-1	72*	62
Cc1ccccc1CN1CCCCC(NC(=O)c2ccccc2C(F)(F)F)C1=O (centres undefined)	x	x	x	x	-3	x	x
CCCC(=O)Nc1c2c(nc3ccccc13)N(c1ccccc1)CC2	-16	x	3	-1	x	x	x
O=c1cc(C(F)(F)F)nc(SC/C=C/c2ccccc2)[nH]1	52	x	6	1	x	77*	29
Cc1nn(-c2nc3ccccc3[nH]2)c(=O)c2ccccc12	53	2	27	3	-2	65	25
O=C1CCCC(=O)C1C(=O)c1ccc(C(F)(F)F)cc1[N+](=O)[O-]	x	x	x	x	-8	x	x
Cc1ccc(OCC(=O)c2cc(C)n(-c3ccccc3)c2C)c([N+](=O)[O-])n1	73*	1	-2	-2	5	61	67
COc1ccc(CNC(=O)O[C@H]2CC[C@@]34CCCN3C(=O)CCC[C@H]4C2)cc1OC	x	x	x	x	-1	x	x
O=C(OC12CCCN(C1)/C(=C/c1cccnc1)C2)C1CCCCC1 (centres undefined)	x	x	x	x	2	x	x
COc1ccccc1-n1cnnc1SC(C)C(=O)Nc1ccc(NC(C)=O)cc1 (centres undefined)	-24	-1	24	0	4	x	x
Nc1[nH]c(C(=O)c2ccccc2)c(-c2cccc3ccccc23)c1C(=O)c1c(-c2ccccc2)[nH]c2ccccc12	x	x	x	x	11	x	x
CC(C)(C)c1ccc(-c2n[nH]c(=S)n2C2CCCC2)cc1	65	0	0	-1	1	72*	61
Cc1ccc(-c2nc(CS(=O)CC(=O)N3CCN(c4ccc(F)cc4)CC3)c(C)o2)cc1 (centres undefined)	53	-3	4	3	-2	29	40
COc1ccc(-n2c(=S)[nH]c3cc(C(=O)NCCCN4CCCC4=O)ccc3c2=O)cc1OC	9	-1	0	2	1	x	x
CN1CCN(C(=O)c2cccc(-c3cnc4cnc(-c5ccccc5Oc5ccccc5)cn34)c2)CC1	49	2	x	x	-7	70*	20
SMILES	NR2E3 ag-1	PG9 binder	VLA-4 inh	NR2E3 ag-2	Rev-erbA mod	NR2E3 ag confirm	GAL4-VP16 luc
O=C(Nc1cc(S(=O)(=O)N2CCCCC2)ccc1Cl)c1ccccc1NS(=O)(=O)c1ccc(F)cc1	96*	-2	4	0	-1	99*	85*
CNC(=O)OCc1nc(SSC(C)(C)C)n(C)c1COC(=O)NC	55	1	x	x	4	28	12
Cc1cc(-c2ccc(S(=O)(=O)NCc3ccc(F)cc3)cc2)on1	24	0	0	2	-2	x	x
COc1ccc2c(-c3cnc(N4CCOCC4)nc3)c(-c3ccc(S(C)(=O)=O)cc3)sc2c1	-3	-10	-1	x	-16	x	x
Cc1ccccc1C(=O)N1CCN(c2ccc(NC(=S)NC(=O)c3cccs3)cc2)CC1	62	1	-2	6	-2	63	35
Cc1ccc(-n2nc(C)c3c(C)c(CCC(=O)NCC4CCCO4)c(=O)n(C)c32)cc1 (centres undefined)	-31	0	-4	4	16	x	x
Cc1ccc2cc3cc(C(=O)NCc4ccco4)oc3nc2c1	52	1	20	-1	3	16	10
CCN1CCN(Cc2ccc(NC(=O)c3cc(NC(=O)c4ccno4)cc(OC)c3)cc2C(F)(F)F)CC1	-8	0	23	0	-8	x	x
O=C1CCCCCN1CP(=O)(O)CN1CCCCCC1=O	-17	-2	8	-5	1	x	x
CN(Cc1ccc(F)cc1)C(=O)c1cccc(S(=O)(=O)N2CCN(c3ccc(F)cc3)CC2)c1	60	1	5	-2	8	38	30
O=C1C(=O)N(c2nccs2)C(c2ccccc2)/C1=C(\O)c1ccc2c(c1)OCCO2 (centres undefined)	76*	x	10	11	x	82*	44
Cc1ccc([C@@H]2CC=C(C(=O)O)[C@H](c3ccc(C(C)(C)C)cc3)N2S(=O)(=O)c2ccc(C)cc2)cc1	98*	-1	-14	x	-8	88*	41
CCC1(OC(=O)CN(C)C)C(=O)OCc2c1cc1n(c2=O)Cc2cc3c(N)cccc3nc2-1 (centres undefined)	66	x	x	x	x	84*	26
CC(C)(C)OC(=O)NCCCCCc1cn([C@@H](CO)C(=O)NCCCCCCCCCCC(=O)N2CCN(C(=O)OC(C)(C)C)CC2)nn1	66	2	18	3	0	83*	74*
CCN1CCN(CCNC(=O)c2ccc(/C=C3\Sc4ccccc4N(Cc4ccccc4F)C3=O)cc2)CC1	48	0	3	1	-3	-11	35
COc1ccc(C2/C(=C(\O)c3ccc4c(c3)OCCO4)C(=O)C(=O)N2Cc2cccnc2)cc1OC (centres undefined)	-27	3	-7	-2	-6	x	x
CC(=O)c1c(C)[nH]c(C(=O)OCC(=O)Nc2cc(Cl)ccc2[N+](=O)[O-])c1C	-11	1	23	3	-3	x	x
Cc1ccc(NC(=O)CSc2nc3ccccc3c(=O)[nH]2)cc1[N+](=O)[O-]	56	0	9	x	12	46	60
O=C(O)c1ccc2c(c1)C(=O)N(c1cccc(C(=O)/C=C/c3ccccc3)c1)C2=O	-21	1	-5	0	0	x	x
O=c1[nH]sc2ccccc12	75*	-2	x	x	5	4	3
O=C(CNc1cccc(S(=O)(=O)N2CCCC2)c1)Nc1ccc(C(F)(F)F)cc1	60	-1	-32	4	7	64	47
